These results are taken from article PMC4145829 (Drug Design, Development and Therapy, 2014).

Usually IC50 stands for the concentration at which inhibition is half-maximal.

One series concerns patients. To be noted: cited from earlier work; for Associated clinical toxicities: Table 1.
Series [1] concerns human primary endothelial cells. To be noted: cited from earlier work.
The subject of series [2] is subintestinal vessels (SIVs) of zebrafish embryos. In words: Zebrafish subintestinal vessel angiogenesis assay. Format: in vivo. Particulars: for effect on SIV angiogenesis (in words): zebrafish embryos.
Series [3] has as its system chick chorioallantoic membrane. To be noted: cited from earlier work.
The subject of the next series is zebrafish embryos. In words: Zebrafish toxicity assay. Format: in vivo. To be noted: for gross morphological changes (in words): zebrafish larvae, exposure to 96 hours. An outline of the steps:
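Wild-type embryos at 24 hpf, bath-exposed in distilled water (pH 6.8–8) at 28°C with solutions renewed every 24 h. Naïve and 0.1% DMSO vehicle controls were included. Five concentrations, spacing factor 2, within solubility limits; 12 embryos per concentration per replicate; three independent experiments. Toxicity scored at 48 and 96 hpf; NOEC/LOEC derived experimentally; LC50 from pooled mortality via sigmoidal fit.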

Another series relates to VEGFR. To be noted: read-out: VEGFR inhibition IC50; biochemical assays; cited from earlier work.
The nature of series [4]: Compound precipitation in the test medium. In kind it is physicochemical. To be noted: test medium of the zebrafish assays (distilled water, 0.1% DMSO).
For series [5], the system named is mouse dorsal air sac model. Particulars: cited from earlier work.
Where [6] appears, read: concentration not given, 96 hpf.
[7] abbreviates: patients enrolled in clinical trial.

Entries after “also recorded” stand apart in the source; their conditions may differ.

Take `Cc1ccc(Nc2nccc(N(C)c3ccc4c(C)n(C)nc4c3)n2)cc1S(N)(=O)=O` [Pazopanib]: the Associated clinical toxicities entry in the series with patients was “Cardiotoxicity”.
In the case of `O=C1CCC(N2C(=O)c3ccccc3C2=O)C(=O)N1` (stereo not shown) [Thalidomide], the “effective anti-angiogenic concentration range (in words)” value in series [1] was “effective at micromolar concentrations”. Also, in series [2] (setting [6]), the “regression / decrease in SIV length” value is given as 20%–30%. The Associated clinical toxicities entry in the series with patients was “Teratogenic”. Moreover, the “anti-angiogenic effect in the CAM assay (in words)” value in series [3] is “does not exhibit anti-angiogenic effects”. Also, the “absence of fin development” value in the series with zebrafish embryos (Figure S3) turned out to be 100%. Further, in the series on zebrafish embryos (zebrafish embryos), the “concentration with reduction of otolith size and altered fin development” value was over 300 µM. Besides, the “gross morphological changes (in words)” value in the series with zebrafish embryos was “did not result in gross morphological changes with respect to notochord development and development of cardiac edema”.
Regarding `Clc1ccc(Nc2nnc(Cc3ccncc3)c3ccccc23)cc1` [Vatalanib], the Associated clinical toxicities result in the series on patients is listed as “Multiple systemic toxicities”. For the same compound, the “gross morphological changes (in words)” value in the series on zebrafish embryos was “multiple gross morphological abnormalities like yolk-sac edema, shortened body axis, bent notochord, jaw deformity, blood pooling, and un-inflated swim bladder”.
Turning to `CNC(=O)c1cc(Oc2ccc(NC(=O)Nc3ccc(Cl)c(C(F)(F)F)c3)cc2)ccn1` [Sorafenib], in series [2] (96 hpf), the “concentration giving complete regression of SIVs” value was under 1 µM and the “effect on SIV angiogenesis (in words)” value was “complete inhibition of SIV angiogenesis”. In addition, in the series on patients, the Associated clinical toxicities result is given as “Cardiotoxicity”. In addition, the “concentration with significant angiogenesis inhibition in the in vivo CAM assay” value in series [3] was 1 to 3 µM. Further, in the series on zebrafish embryos, the “gross morphological changes (in words)” value is given as “nonprogressive pericardial edema in all the embryos subjected to treatment (ie, 36/36)”.
On to `CNC(=O)c1cc(Oc2ccc(NC(=O)Nc3ccc(Cl)c(C(F)(F)F)c3)c(F)c2)ccn1` [Regorafenib], for which, in the series with VEGFR, the concentration for half-maximal inhibition (IC50) is 13 to 46 nM. In series [2] (96 hpf), the “concentration giving complete regression of SIVs” value is under 1 µM and the “effect on SIV angiogenesis (in words)” value was “complete inhibition of SIV angiogenesis”. In series [3], the “concentration with significant angiogenesis inhibition in the in vivo CAM assay” value was 1 to 3 µM. In addition, the “gross morphological changes (in words)” value with zebrafish embryos is given as “nonprogressive pericardial edema in all the embryos subjected to treatment (ie, 36/36)”.
Consider `C#Cc1cccc(Nc2ncnc3cc(OCCOC)c(OCCOC)cc23)c1` [Erlotinib], for which, in series [2] (1 μM, 96 hpf), the “decrease in the number of SIVs within the basket” value is reported as “no effect” and the “regression in SIV length” value amounted to 10%. The “effect on SIV angiogenesis (in words)” value in series [2] (96 hpf) is given as “Angiogenesis inhibition was not demonstrated”. Also, the Associated clinical toxicities entry in the series on patients is “Multiple systemic toxicities”. For the same compound, in series [4], the “concentration beyond which the compound precipitated” value is over 1 µM.
As for Bevacizumab, the “effect on SIV angiogenesis (in words)” value in series [2] (96 hpf) is given as “extremely variable results; also recorded: Angiogenesis inhibition was not demonstrated”. Also, the “gross morphological changes (in words)” value in the series with zebrafish embryos is given as “did not elicit dose-dependent toxicity or a consistent pathological phenotype”.
In the case of `Cc1ccc(C(=O)Nc2ccc(S(=O)(=O)O)c3cc(S(=O)(=O)O)cc(S(=O)(=O)O)c23)cc1NC(=O)c1cccc(NC(=O)Nc2cccc(C(=O)Nc3cc(C(=O)Nc4ccc(S(=O)(=O)O)c5cc(S(=O)(=O)O)cc(S(=O)(=O)O)c45)ccc3C)c2)c1` [Suramin], the “effective anti-angiogenic concentration range (in words)” value in series [1] is on record as “effective at micromolar concentrations”. In series [2] (setting [6]), the “inhibition of vessels within the angiogenic basket” value amounted to 45% and the “regression / decrease in SIV length” value came to 30%. Moreover, in the series on patients, the Associated clinical toxicities result is reported as “Multiple systemic toxicities”; the “toxicities in clinical trials” value is “neutropenia, neurological dysfunction, and development of renal insufficiency”. For the same compound, in series [3], the “concentration inhibiting angiogenesis in the CAM assay” value is 7 µM and the “fold higher concentration than VEGFR inhibitors in the CAM assay” value is 7 fold. Moreover, the “LC50 fold higher than the other multikinase inhibitors” value in the series on zebrafish embryos (96 hpf) is listed as “about 200 fold”. In addition, in the series with zebrafish embryos, the “gross morphological changes (in words)” value was “multiple sub-lethal toxicities like yolk-sac edema, nonprogressive pericardial edema, bent notochord, and jaw deformity; also recorded: multiple pathological changes like jaw deformity, pericardial edema, notochord deformity, and patchy necrosis”.
With `CCN(CC)CCNC(=O)c1c(C)[nH]c(/C=C2\C(=O)Nc3ccc(F)cc32)c1C` [Sunitinib], in the series with patients, the Associated clinical toxicities entry is recorded as “Cardiotoxicity”. In the series on patients (setting [7]), the “patients with congestive cardiac failure” value is reported as 11% and the “patients with decrease in left ventricular ejection fraction” value is listed as 28%.
Consider `Cc1cc(C)c(/C=C2\C(=O)Nc3ccccc32)[nH]1` [SU5416], for which, in series [2] (1 μM, 96 hpf), the “decrease in the number of SIVs within the basket” value amounted to 85% and the “regression in SIV length” value is listed as 38%. Besides, the “effect on SIV angiogenesis (in words)” value in series [2] (96 hpf) is listed as “incomplete SIV regression”. The Associated clinical toxicities result in the series with patients is reported as “Multiple systemic toxicities”. Further, in the series with zebrafish embryos, the “gross morphological changes (in words)” value was “multiple gross morphological abnormalities like yolk-sac edema, shortened body axis, bent notochord, jaw deformity, blood pooling, and un-inflated swim bladder”.
Regarding `COc1cc2nccc(Oc3ccc(NC(=O)C4(C(=O)Nc5ccc(F)cc5)CC4)cc3)c2cc1OC` [Cabozantinib], the Associated clinical toxicities entry in the series with patients was “Multiple systemic toxicities”.
On to `COc1cc2c(Nc3ccc(Br)cc3F)ncnc2cc1OCC1CCN(C)CC1` [Vandetanib], for which the IC50 with VEGFR was […]. The “effect on SIV angiogenesis (in words)” value in series [2] (96 hpf) was “incomplete SIV regression”. Also, the Associated clinical toxicities result in the series with patients is on record as “Cardiotoxicity”.
As for `CN1CC[C@H](c2c(O)cc(O)c3c(=O)cc(-c4ccccc4Cl)oc23)[C@H](O)C1` [Flavopiridol], the “effective anti-angiogenic concentration range (in words)” value in series [1] was “effective at micromolar concentrations”. In series [2] (2 μM, 96 hpf), the “decrease in the number of SIVs” value is 72% and the “regression in SIV length” value turned out to be 38%. For the same compound, in series [2] (2 μM, lectin staining at 72 hpf, Figure 2C), the “effect on SIV length and basket (in words)” value is given as “Partial regression of SIVs”. In addition, in the series on patients, the Associated clinical toxicities entry is listed as “Multiple systemic toxicities”; the “toxicities in clinical trials” value was “tumor lysis syndrome and febrile neutropenia”. Further, the “gross morphological changes (in words)” value in the series on zebrafish embryos was “multiple sub-lethal toxicities like yolk-sac edema, nonprogressive pericardial edema, bent notochord, and jaw deformity; also recorded: Widespread tissue necrosis; also recorded: multiple pathological changes like jaw deformity, pericardial edema, notochord deformity, and patchy necrosis”.
Regarding `CO[C@@H]1[C@H](OC(=O)NC(=O)CCl)CC[C@]2(CO2)[C@H]1[C@@]1(C)O[C@@H]1CC=C(C)C` [TNP-470], the toxicity limiting effectiveness result in series [5] was “severe weight loss”. The “regression / decrease in SIV length” value in series [2] (setting [6]) is 20%–30%. Besides, the “effect on SIV angiogenesis (in words)” value in series [2] (96 hpf) was “formation of aberrant SIV extensions”. For the same compound, in series [3], the “concentration inhibiting angiogenesis in the CAM assay” value is 100 to 125 µM and the “fold higher concentration than VEGFR inhibitors in the CAM assay” value is 100 fold. In addition, the “gross morphological changes (in words)” value in the series with zebrafish embryos is listed as “abnormal notochord morphology”.
Take `COc1cc2nccc(Oc3ccc(NC(=O)Nc4cc(C)on4)c(Cl)c3)c2cc1OC` [Tivozanib]: the “concentration giving complete regression in SIVs” value in series [2] (96 hpf) was 5 nM. Also, in the series on patients (patients with renal cell carcinoma), the “improvement of progression-free survival” value was about 12 months.
Take `COc1ccc(/C=C\c2cc(OC)c(OC)c(OC)c2)cc1O` [Combretastatin]: the “effect on SIV angiogenesis (in words)” value in series [2] (96 hpf) is on record as “lack of anti-angiogenic activity”; in series [2] (96 hpf, listed as combretastatin), “Angiogenesis inhibition was not demonstrated”. In addition, the Associated clinical toxicities entry in the series on patients is given as “Multiple systemic toxicities”. Also, the “gross morphological changes (in words)” value in the series on zebrafish embryos is recorded as “coagulation of zebrafish embryos”.
